HIV Rev-RRE inh: inhibitors of HIV-1 Rev-RRE RNA interaction; P05866; 97,000 compounds, 0.79% hits; inhibition, % at 8 µM; Rev peptide-RRE RNA binding, FRET;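 active = inhibition above the screen-wide mean plus 3 SD, cut at about 35% in these data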;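 also: 0% = median DMSO wells and 100% = median Neomycin B control wells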
Target sequence (P05866 whole entry, looked up): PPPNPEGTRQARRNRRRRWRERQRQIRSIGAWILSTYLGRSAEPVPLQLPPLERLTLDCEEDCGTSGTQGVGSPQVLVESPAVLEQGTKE
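Probe or stimulus: fluorescein-Rev peptide as binding partner; assay system: Cy5-tagged RRE RNA duplex with fluorescein-tagged Rev peptide; timing: 5 min compound–RNA preincubation, then 15 min with peptide, 25 °C; medium: HEPES pH 7.5 buffer with KCl, MgCl2, NaCl and EDTA; signal: fluorescein-to-Cy5 FRET, 480 nm excitation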
PLK1 PBD inh: inhibitors of human Plk1 polo box domain binding; 97,000 compounds, 0.13% hits; P53350; Plk1 PBD phosphopeptide binding, fluorescence polarization; inhibition, %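 (tested at about 20 µM)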; AID 693; in the data active = inhibition above about 34%, passing the limit was not always enough
LYP inh 2: blocks human PTPN22 phosphatase activity; Q9Y2R2; recombinant LYP catalytic domain, DiFMUP fluorescence; inhibition, % at 2 µM; 96,000 compounds, 0.21% hits; AID 640;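 active = inhibition at 2 µM at or above a set limit, the screen mean plus 3 SD, cut at about 24% in these data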;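 also: 0% = DMSO with enzyme and 100% = enzyme fully blocked by orthovanadate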
PLK1 kinase inh: blocks human PLK1 kinase activity | P53350 | recombinant PLK1 kinase, TR-FRET peptide phosphorylation | inhibition, % at 10 µM | 97,000 compounds, 0.53% hits | AID 619;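 active = inhibition of 50% or more in the single-concentration screen; inactive = inhibition below 50%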;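 also: 0% = DMSO max control and 100% = H-89 dihydrochloride min control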
EphB4 ephrin blk: antagonists of human EphB4-ephrin-B2 interaction; P54760; EphB4 LBD / TNYL-RAW-Alexa532 peptide, fluorescence polarization; inhibition, % at 7 µM; 97,000 compounds, 0.15% hits; AID 720;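 active = inhibition above the screen-wide mean inhibition plus 3 SD, cut at about 15% in these data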;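 also: 0% = DMSO wells and 100% = excess unlabeled TNYL-RAW peptide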
PTPN22 act: activators of human LYP (PTPN22) phosphatase | Q9Y2R2 | recombinant LYP, DiFMUP fluorescence; 0 = plate median, 100 = signal doubled | 96,000 compounds, 0.11% hits | activation, % at 2 µM;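 active = activation at 2 µM above a set limit, the mean plus 5 SD, cut at about 37% in these data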
An asterisk follows results filed as active; [ ] = dose if it differs, or a comment. Only some compounds are listed: those with a hit (about 2% of all), similar ones and a draw of the others.

Results for COc1ccc(/C=C2\C(=O)N(c3nc(-c4ccc(Br)cc4)cs3)N=C2c2ccccc2)cc1 ?
HIV Rev-RRE inh: 5.4; PLK1 PBD inh: 8.9; LYP inh 2: -0.9; PLK1 kinase inh: -8.2; EphB4 ephrin blk: -1.7; PTPN22 act: -1.9

What do the screens show for `COc1ccc(CCNC(=O)CSc2nc3c(c(=O)n(C)c(=O)n3C)n2C)cc1OC`?
HIV Rev-RRE inh: 4.8; PLK1 PBD inh: 2.0; LYP inh 2: -1.3; PLK1 kinase inh: -10.5; EphB4 ephrin blk: 1.0; PTPN22 act: 2.2

Results for Cc1ccc(C(=O)NNC(=O)CSc2nnc3c(n2)[nH]c2ccc(F)cc23)cc1 ?
HIV Rev-RRE inh: -39.3; PLK1 PBD inh: -8.0; LYP inh 2: 29.6*; PLK1 kinase inh: -11.6; EphB4 ephrin blk: 0.1; PTPN22 act: -27.5

Results for Cc1cccc(C(=O)NNC(=O)c2cc3cc4ccccc4nc3s2)c1 ?
HIV Rev-RRE inh: 19.7; PLK1 PBD inh: 24.6; LYP inh 2: 4.0; PLK1 kinase inh: -9.3; EphB4 ephrin blk: -0.2; PTPN22 act: -1.2

How did CCOc1ccc2noc3c2c1C(=O)c1ccccc1-3 do in these assays?
HIV Rev-RRE inh: 132.8*[fluorescence artefact?]; PLK1 PBD inh: 39.0; LYP inh 2: 3.3; PLK1 kinase inh: -16.7; EphB4 ephrin blk: 2.1; PTPN22 act: -4.8

Results for COc1cc2cc(C(c3nnnn3C3CCCC3)N3CCCCC3)c(=O)[nH]c2cc1OC (stereo not given) ?
HIV Rev-RRE inh: 9.7; PLK1 PBD inh: -7.7; LYP inh 2: 4.9; PLK1 kinase inh: -10.7; EphB4 ephrin blk: 4.3; PTPN22 act: -6.9

Results for O=c1oc2ccccc2cc1-c1nnc(NCc2ccco2)s1 ?
HIV Rev-RRE inh: 44.0*; PLK1 PBD inh: -11.4; LYP inh 2: -1.5; PLK1 kinase inh: 3.9; EphB4 ephrin blk: -4.1; PTPN22 act: 3.9

Results for Cc1ccnc(N2C(=O)c3cccc4c([N+](=O)[O-])ccc(c34)C2=O)c1 ?
HIV Rev-RRE inh: 45.0*; PLK1 PBD inh: 2.0; LYP inh 2: -8.4; PLK1 kinase inh: -3.3; EphB4 ephrin blk: 1.7; PTPN22 act: 6.2

Results for CN(C)c1ccc(/C=C/C(=O)c2cccc(Br)c2)cc1 ?
HIV Rev-RRE inh: 130.6*[fluorescence artefact?]; PLK1 PBD inh: -181.0; LYP inh 2: -1.4; PLK1 kinase inh: -38.3; EphB4 ephrin blk: 1.1; PTPN22 act: 3.6

How did CCOc1ccc(NC(=O)CN2CCN(CC(=O)Nc3ccc(Cl)c(C(F)(F)F)c3)CC2)cc1 do in these assays?
HIV Rev-RRE inh: 18.6; PLK1 PBD inh: -14.2; LYP inh 2: -0.7; PLK1 kinase inh: 0.9; EphB4 ephrin blk: 3.5; PTPN22 act: -1.8

What do the screens show for `O=[N+]([O-])c1cccc(/C=C/c2nc3ccc([N+](=O)[O-])cc3[nH]2)c1`?
HIV Rev-RRE inh: 8.4; PLK1 PBD inh: 14.3; LYP inh 2: 17.9; PLK1 kinase inh: -7.8; EphB4 ephrin blk: -4.3; PTPN22 act: -15.9

What do the screens show for `CC(=O)Nc1cccc(Oc2ccc(-c3noc(C)n3)cc2)c1`?
HIV Rev-RRE inh: 6.9; PLK1 PBD inh: 7.4; LYP inh 2: -1.4; PLK1 kinase inh: -2.2; EphB4 ephrin blk: -2.9; PTPN22 act: 5.1

What do the screens show for `COc1cc(OC)cc(C(=O)Nc2ccccc2C(=O)N2CCCC2)c1`?
HIV Rev-RRE inh: -2.0; PLK1 PBD inh: 8.6; LYP inh 2: 51.5*; PLK1 kinase inh: -6.6; EphB4 ephrin blk: -1.7; PTPN22 act: -50.8

How did CC(CN(C)Cc1ccccc1)OC(=O)C1COc2ccccc2O1 (stereo not given) do in these assays?
HIV Rev-RRE inh: 2.1; PLK1 PBD inh: -4.1; PLK1 kinase inh: 61.9*; EphB4 ephrin blk: -4.7

Results for CCCc1cc(=O)[nH]c(-n2[nH]c3c(c2=O)CCCC3)n1 ?
HIV Rev-RRE inh: 68.8*; PLK1 PBD inh: 25.9; LYP inh 2: 2.6; PLK1 kinase inh: -5.4; EphB4 ephrin blk: -5.0; PTPN22 act: 1.4

Results for O=C1OCC(CO)(CO)N=C1NNc1ccc(Cl)c(Cl)c1 ?
HIV Rev-RRE inh: 0.5; PLK1 PBD inh: 10.8; LYP inh 2: -3.4; PLK1 kinase inh: -9.2; EphB4 ephrin blk: -2.8; PTPN22 act: 6.9

Results for Cc1oc(-c2cccc(Cl)c2)nc1CN1CCCC(C(=O)NC(C)c2ccc3c(c2)OCCO3)C1 (stereo not given) ?
HIV Rev-RRE inh: 3.7; PLK1 PBD inh: 4.4; PLK1 kinase inh: 56.0*; EphB4 ephrin blk: -7.0

How did O=C1c2ccccc2-c2onc3c(Oc4ccccc4)cc(O)c1c23 do in these assays?
HIV Rev-RRE inh: 3.7; PLK1 PBD inh: -26.4; LYP inh 2: 5.4; PLK1 kinase inh: 7.2; EphB4 ephrin blk: 0.0; PTPN22 act: -3.5

Screens: PubChem BioAssay, several laboratories
